G6PDH CS: L. mesenteroides G6PDH inhibition counter-screen; inhibition, % at 5 µM; Purified L. mesenteroides G6PDH, diaphorase/resazurin coupled fluorescence, 45 min; 200,000 tested, 0.12% active; in the data active = inhibition above about 50%
Diaph inh CS: counter-screen for diaphorase-based assays: diaphorase inhibitors and chemical oxidizers; 190,000 tested, 0.69% active; diaphorase resazurin-to-resorufin fluorescence, NADH, 16 min; bacterial (C. kluyveri) enzyme, not human; inhibition, % at 20 µM;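 active = primary screen inhibition at 20 µM above a set limit, cut at about 50% in these data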;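 note: plate controls were DMSO with full reaction for no effect and wells lacking NADH for full effect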
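Detection: fluorescence of resorufin formed from resazurin, Ex 544/Em 590 nm; test system: Clostridium kluyveri diaphorase enzyme; amount: 0.14 U/mL diaphorase, enzyme working solution; times: 16-min room-temperature incubation before reading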
Diaph act CS: diaphorase activation or chemical reduction counter-screen; Diaphorase/resazurin coupled assay, resorufin fluorescence, 16 min; stronger effect = higher value; 1 = vehicle wells, 0 = NADH-free wells; activation factor at 20 µM; 190,000 tested, 0.005% active; AID 1229;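 active = diaphorase activity raised at least twofold by the compound at 20 µM; inactive = activation factor below 2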
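Test system: Clostridium kluyveri diaphorase, purified enzyme. Buffer or medium: 50 mM HEPES pH 7.4 buffer plus MgCl2 and Tween 20. Also added: 0.114 mM NADH and 0.1 mM resazurin, final amounts. Dosing: compound 20 µM once, DMSO 1%. Schedule: 16 min enzyme reaction, ambient temperature. Detection: fluorescence of resorufin, 544 nm excitation, 590 nm emission.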
HKDC1 inh: blocks human hexokinase HKDC1 activity; recombinant HKDC1, G6PDH/diaphorase resazurin coupled fluorescence; inhibition, % at 20 µM; 340,000 tested, 0.16% active; AID 493160;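 active = inhibition above about 35% when tested at 20 µM, limit read from the data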;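 note: plate controls were DMSO wells with enzyme for no effect and DMSO wells lacking enzyme for full effect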
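Test system: HK5 enzyme. Quantity: 5 µg/mL HK5 final. Reagent: glucose and ATP substrates. Schedule: 90 min reaction incubation at room temperature, dark. Technique: resazurin-to-resorufin fluorescence via G6PDH and diaphorase coupling, 525/613 nm. Control set: DMSO wells with and without enzyme mix.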
PfGluPho inh: PfG6PD (Plasmodium falciparum) enzyme inhibition; AID 504690; inhibition, % at 20 µM; 350,000 tested, 0.78% active; PfGluPho enzyme, NADPH resazurin-diaphorase fluorescence;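 active = inhibition reaching at least a set limit at 20 µM in the primary screen, cut at about 59% in these data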;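 note: 0% = DMSO wells with substrate and 100% = DMSO wells lacking glucose-6-phosphate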
* = called active by the depositor; x = not tested or not shown. Most compounds without a hit are left out; they make up all but 1.2% or so of the library.

SMILES	G6PDH CS	Diaph inh CS	Diaph act CS	HKDC1 inh	PfGluPho inh
O=C(/C=C/c1cc[n+](CC(=O)c2ccc3cccc4c3c2CC4)cc1)c1ccc2cccc3c2c1CC3	x	x	x	19	73*
O=C(O)/C=C/C(=O)Nc1ccc2c(c1)NC(=O)CO2	7	61*	0.4	-4	13
O=C(O)c1ccccc1NC(=O)C1CCN(S(=O)(=O)c2ccc3c(c2)OCCO3)CC1	x	x	x	x	-21
COc1ccc2c(c1)-c1nc(NC(=O)c3ccco3)sc1CC2	1	19	0.8	27	41
CN(C1CCCCC1)S(=O)(=O)c1ccc(S(=O)(=O)N2CCCC2)cc1	-8	10	0.9	-10	3
CC(C)N1CC=C2C(C#N)=C(N)C(C#N)(C#N)C(c3ccccc3)C2C1 (configuration not stated)	0	27	0.7	12	8
CC1CCN(S(=O)(=O)N2CCC(C(=O)NCc3ccc(F)cc3Cl)CC2)CC1	x	x	x	x	4
Cn1c(N)c(C(=O)COC(=O)C2Cc3ccccc3CN2S(C)(=O)=O)c(=O)n(C)c1=O (configuration not stated)	x	x	x	x	-8
O=C(NC(=S)NCCN1CCOCC1)c1ccc(F)cc1	12	7	0.9	4	3
O=C(CNc1ccc2ccccc2c1)N/N=C/c1ccc(C(=O)O)cc1	5	59*	0.4	9	-6
Cc1ccc(-n2sc3ccccc3c2=O)cc1S(=O)(=O)N1CCCCC1	-12	46	0.5	3	127*
CC1(C)CC(NC(=O)c2cc(S(=O)(=O)N3CCCCC3)ccc2Cl)CC(C)(C)N1	x	x	x	1	-16
O=c1[nH]cnc(O)c1C(c1cccc([N+](=O)[O-])c1)c1c(O)nc[nH]c1=O	x	x	x	-3	-3
COc1ccc([C@H]2C[C@@H](n3cc(-c4ccc(F)cc4)nn3)[C@H](O)CN2C(=O)C2CCCCC2)cc1	x	x	x	x	0
C=CC#CC[N+]1(CC#Cc2ccccc2)CCOCC1	1	-47	1.5	34	72*
Cc1sc(NC(=O)c2sc3nc4c(C)cccc4cc3c2N)c(C#N)c1C	12	59*	0.4	6	41
CCOC(=O)Cc1ccc(NC(=O)c2cccc([N+](=O)[O-])c2)cc1	11	9	0.9	-8	16
CCN(CC)C(=O)CSc1nc2c(sc(=S)n2-c2ccccc2)c(=O)n1-c1ccc(OC)c(OC)c1	x	x	x	21	-3
COc1cc(/C=C2/C(=O)c3cccc([N+](=O)[O-])c3C2=O)c(Br)cc1O	-3	50*	0.5	29	19
CN=c1scc(-c2ccco2)n1/N=C/c1ccc(O)c(O)c1	24	51*	0.5	0	13
CCCCCCNC(=O)O[C@H]1Cn2c(=O)ccc(=O)n2[C@@H]2CN(S(=O)(=O)c3ccc(C)cc3)C[C@]12O	x	x	x	x	-3
COc1ccc(/C=C/C(=O)NC(=S)NNC(=O)c2cccnc2)cc1	-32	75*	0.2	-21	-5
Cc1ccc(-n2nnc3c(SCC(=O)NCc4ccco4)ncnc32)cc1	0	57*	0.4	-2	-6
Cc1ccc(S(=O)(=O)N(C)c2ccc(C(=O)NC3CCCCC3)cc2)cc1	x	x	x	x	3
CCC1=C/C(=C/c2sc3ccccc3[n+]2CC)CC(C)(C)C1	-3	17	0.8	2	61*
SMILES	G6PDH CS	Diaph inh CS	Diaph act CS	HKDC1 inh	PfGluPho inh
CC1(C)CN(C2CCCCC2)C(=O)[C@H]1CC(=O)Nc1ccc(Br)cc1	x	x	x	x	10
COc1ccc(CCN2CC(C(=O)NCc3cccc(F)c3)CCC2=O)cc1 (configuration not stated)	x	x	x	x	4
COCCNc1nnc(SCC(=O)c2ccc3c(c2)OCO3)s1	11	-8	1.1	-2	4
CCC1NC(=O)c2cc3ccccc3cc2-n2c1nc1ccc(F)cc1c2=O (configuration not stated)	x	x	x	x	-4
CCN1C(=O)c2cccc3c(S(=O)(=O)Nc4ccccc4OC)ccc1c23	0	51*	0.5	4	-30
CCO[C@H]1OC(C(=O)N2CCN(C)CC2)=C[C@@H](c2ccc(C(F)(F)F)cc2)[C@@H]1CCCO	18	74*	0.3	-5	11
COc1cc2c(cc1NC(=O)C(C)Sc1ccc(C)cc1)oc1ccccc12 (configuration not stated)	0	76*	0.2	-4	5
O=c1[nH]cnc2c1ccn2C1OC(CO)C(O)C1O (configuration not stated)	x	x	x	-5	7
Cc1cccc(NCc2ccc(O)c3ncccc23)c1C	50	80*	0.2	-20	41
Oc1ccc(/C=N/Nc2ccnc3cc(Cl)ccc23)cc1O	x	x	x	-3	-3
Nc1nc2c(s1)CCc1c-2cnn1-c1ccccc1	62*	66*	0.3	28	98*
CCn1c(=O)n(CC)c2cc(N)ccc21	10	75*	0.3	-8	18
COc1ccccc1Nc1n[nH]c(=S)s1	8	22	0.8	-4	51
Cc1cc(C)n(-c2ccc(C(=O)N3CCN(S(=O)(=O)c4ccc(OC(F)(F)F)cc4)CC3)cc2)n1	x	x	x	x	21
CCOC(=O)c1ccc(N=C2SC(C(=O)NCCc3ccccc3)CC(=O)N2C)cc1 (configuration not stated)	-8	54*	0.5	-6	3
CC(C)CC1C(=O)N(Cc2cn(CC3CCCCC3)nn2)CCS(=O)(=O)N1Cc1ccc(-c2cccc(CO)c2)cc1 (configuration not stated)	x	x	x	x	9
CCOC(=O)c1[nH]c(C)c(C(=O)OCC(=O)N(Cc2ccccc2)C(C)C)c1C	x	x	x	6	7
O=[N+]([O-])C1=CC=C2C(=NC3(CCCCC3)N2O)C1=NC1CCCCC1	26	83*	0.2	26	15
CC(C)C(=O)NC(c1ccccc1)c1cc([N+](=O)[O-])c2cccnc2c1O (configuration not stated)	55*	39	0.6	14	44
CNc1ccc(Br)cc(C(=O)/C=C/c2ccc3c(c2)OCO3)c1=O	39	57*	0.4	28	38
O=C(C1=C[C@H](c2ccc(C(F)(F)F)cc2)C[C@H](OCc2ccc(CO)cc2)O1)N1CCCCCCC1	13	50*	0.5	5	7
C#CCOCCOCCOCCNc1nc(N2CCN(C(=O)[C@H](CCC(=O)O)n3cc(C(N)Cc4ccc(O)cc4)nn3)CC2)nc(N2CCN(C(=O)[C@H](CCC(=O)O)n3cc(C(N)CC(C)C)nn3)CC2)n1 (some centres not stated)	12	57*	0.4	-1	-1
